Results: ChEMBL document CHEMBL1152982, “Synthetic analogue of rocaglaol displays a potent and selective cytotoxicity in cancer cells: involvement of apoptosis inducing factor and caspase-12” (J Med Chem, 2009)
The source made the active and inactive calls.

What was measured:
Mus musculus [1] = assay: Toxicity in B6 mouse assessed as diarrhea at 0.1 mg/kg, ip twice a day for 4 consecutive days measured on day 13; type: organism-based; design: dose 0.1 mg/kg, route intraperitoneal; details: in vivo
Summary of the method: (§1)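 Male B6 mice dosed i.p. at 0.1 mg/kg twice daily for four consecutive days; body weight recorded daily over 13 days and signs of acute toxicity such as diarrhea noted.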

H9c2 [2] = assay: Cytotoxicity against rat H9c2 cells at 20 nM after 48 hrs by FACS analysis; type: cell-based; details: h9c2, 48 h, 0.02 µM
Summary of the method: (§2)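 Rat H9c2 cardiomyoblasts treated 24 h (0.5-50 nM) or 24, 48 and 72 h (20 nM) versus vehicle; annexin V plus propidium iodide labeling and FACS for apoptosis; viability in parallel by MTS; doxorubicin 1 μM as positive control.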

KB = assay: Cytotoxicity against human KB cells after 72 hrs by MTS assay; type: functional, cell-based
Summary of the method: (§3)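 Human cancer lines treated for 72 h and proliferation/viability read by MTS assay; dose-response curves in duplicate with IC50 taken from the curves; MCF7R is the P-gp (MDR1)-expressing resistant line.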

MCF7 [3] = assay: Cytotoxicity against human MCF7 cells after 72 hrs by MTS assay; type: functional, cell-based; details: Homo sapiens, MCF7, 72 h; read-out: IC50; summary of the method: as §3
MCF7 [4] = assay: Cytotoxicity against human MCF7 cells expressing P-glycoprotein after 72 hrs by MTS assay; type: functional, cell-based; details: Homo sapiens, MCF7, 72 h; read-out: IC50; summary of the method: as §3
HCT-116 = assay: Cytotoxicity against human HCT116 cells after 72 hrs by MTS assay; type: functional, cell-based; details: HCT-116, 72 h; summary of the method: as §3
HCT-15 = assay: Cytotoxicity against human HCT15 cells after 72 hrs by MTS assay; type: functional, cell-based; details: Homo sapiens, HCT-15, 72 h; read-out: IC50; summary of the method: as §3
HL-60 [5] = assay: Cytotoxicity against human HL60 cells after 72 hrs by MTS assay; type: functional, cell-based; details: HL-60, 72 h
Summary of the method: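 HL60 cells exposed to compound for 72 h; proliferation/viability read by MTS assay. IC50 taken from dose-response curves run in duplicate.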

[6] = molecular target: ATP-dependent translocase ABCB1 (Homo sapiens, UniProt P08183); assay: Inhibition of P-glycoprotein expressing human MCF7 cells assessed as change in rhodamine 123 efflux at 0.1 to 1 uM; type: cell-based
HepG2 [7] = assay: Enhancement of doxorubicin-induced cytotoxicity against human HepG2 cells after 72 hrs by MTS assay; type: functional, cell-based
Summary of the method: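 HepG2 cells given the test agent alone or together with 150 nM doxorubicin for 72 h; proliferation by MTS assay; duplicate experiments, n = 3.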

H9c2 [8] = assay: Induction of apoptosis in rat H9c2 cells at 0.5 to 50 nM after 24 hrs by FACS analysis; type: cell-based; details: h9c2, 24 h, 0.05 µM; summary of the method: as §2
H9c2 [9] = assay: Induction of apoptosis in rat H9c2 cells at 20 nM after 48 hrs by FACS analysis; type: cell-based; details: h9c2, 48 h, 0.02 µM; summary of the method: as §2
H9c2 [10] = assay: Induction of apoptosis in rat H9c2 cells at 20 nM after 72 hrs by FACS analysis; type: cell-based; details: h9c2, 72 h, 0.02 µM; summary of the method: as §2
HepG2 [11] = assay: Cytotoxicity against human HepG2 cells after 72 hrs by MTS assay; type: functional, cell-based; details: Homo sapiens, HepG2, 72 h; read-out: IC50; summary of the method: as §3
Mus musculus [12] = assay: Toxicity in B6 mouse assessed as body weight loss at 0.1 mg/kg, ip twice a day for 4 consecutive days measured on day 13; type: organism-based; design: dose 0.1 mg/kg, route intraperitoneal; details: in vivo; summary of the method: as §1
HL-60 [13] = assay: Cell cycle arrest in human HL60 cells assessed as increase in G0/G1 peak at 200 nM after 48 hrs by FACS analysis; type: functional, cell-based
Summary of the method: (§4)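 HL60 cells treated for 48 h; vehicle control 1% DMSO, doxorubicin as positive control. Propidium iodide staining, DNA content by flow cytometry giving cell-cycle distribution (G2/M, G0-G1 peaks); n = 4, each sample in duplicate.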

HL-60 [14] = assay: Cell cycle arrest in human HL60 cells assessed as increase in G0/G1 peak at 20 nM after 48 hrs by FACS analysis; type: functional, cell-based; summary of the method: as §4
HL-60 [15] = assay: Induction of apoptosis in human HL60 cells assessed as cell killing at 20 nM after 72 hrs by annexin V flow cytometry; type: functional, cell-based
Summary of the method: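 HL60 cells treated with 20 nM for 72 h; apoptosis quantified by annexin V staining and flow cytometry.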

HL-60 [16] = assay: Induction of apoptosis in human HL60 cells assessed as caspase 3/7-mediated DEVD-AMC substrate cleavage at 1 to 1000 nM after 48 hrs by spectroscopy; type: functional, cell-based
Summary of the method: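 HL60 cells treated 48 h, doxorubicin as positive control; whole-cell extracts incubated with DEVD-AMC, fluorescence release followed over time; rate from slope of linear phase, expressed as fold-activation over DMSO-treated control.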

HL-60 [17] = assay: Induction of apoptosis in human HL60 cells assessed as caspase 3/7-mediated DEVD-AMC substrate cleavage at 24 to 72 hrs by spectroscopy; type: functional, cell-based
HL-60 [18] = assay: Induction of apoptosis in human HL60 cells assessed as […] mediated LEHD-AMC substrate cleavage at 1 to 1000 nM after 48 hrs by spectroscopy; type: functional, cell-based
HL-60 [19] = assay: Induction of apoptosis in human HL60 cells assessed as caspase 9-mediated […]-AMC substrate cleavage at 1 to 1000 nM after 48 hrs by spectroscopy; type: functional, cell-based
HL-60 [20] = assay: Antiproliferative activity against human HL60 cells at 50 nM in presence of caspase inhibitor Z-VAD-FMK; type: functional, cell-based
Summary of the method: (§5)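 HL60 cells exposed for 72 h, with or without co-treatment with Z-VAD-FMK (50 μM), necrostatin-1 (50 μM) or 3-methyladenine (2 mM). Antiproliferative effect was compared against vehicle.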

HL-60 [21] = assay: Antiproliferative activity against human HL60 cells at 50 nM in presence of […] inhibitor necrostatin 1; type: functional, cell-based; summary of the method: as §5
HL-60 [22] = assay: Antiproliferative activity against human HL60 cells at 50 nM in presence of […] inhibitor 3-methyladenine; type: functional, cell-based; summary of the method: as §5
HL-60 [23] = assay: Inhibition of proteasome activity in human HL60 cells at 2 to 20 nM
Summary of the method: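 Lysates of HL60 cells incubated with compound; in vitro chymotrypsin-like and trypsin-like proteasome activities measured with fluorogenic AMC substrates (LLVY-AMC, RLR-AMC).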

Oryctolagus cuniculus = species: Oryctolagus cuniculus; assay: Inhibition of capped and polyadenylated luciferase mRNA […] in rabbit reticulocyte lysate at 10000 nM after 1 hr; type: functional
Summary of the method: (§6)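 Cell-free translation of capped, polyadenylated luciferase mRNA in rabbit reticulocyte lysate, luciferase output as read-out; incubation 1 h; IC50 derived.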

HeLa [24] = assay: Induction of eIF-2alpha phosphorylation in human HeLa cells at 100 uM by Western blotting; type: functional, cell-based
Summary of the method: (§7)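 HeLa cells treated 1 h with DMSO, sodium arsenite (500 μM, positive control) or compound (100 or 500 μM); 10 μg total protein by SDS-PAGE/Western blot with anti-eIF2α and anti-phospho-eIF2α, ECL detection.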

HeLa [25] = assay: Induction of eIF-2alpha phosphorylation in human HeLa cells at 500 uM by Western blotting; type: functional, cell-based; summary of the method: as §7
HeLa [26] = assay: Induction of stress granules in human HeLa cells assessed as MLN51 and FMRP marker protein at >10 uM; type: functional, cell-based
Summary of the method: (§8)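 HeLa on coverslips in DMEM/5% FCS, cultured 24 h, then exposed to 50 nM-500 μM for 30 min to 8 h; immunofluorescence for stress-granule markers MLN51 (rabbit) and FMRP (mouse); cycloheximide 10 μg/mL and puromycin 100 μg/mL (1 h) as positive controls.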

HeLa [27] = assay: Induction of stress granules in human HeLa cells assessed as MLN51 and FMRP marker protein at 100 uM after 2 hrs; type: functional, cell-based; summary of the method: as §8
HeLa [28] = assay: Induction of stress granules in human HeLa cells assessed as MLN51 and FMRP marker protein at 500 nM after 8 hrs; type: functional, cell-based; summary of the method: as §8
HeLa [29] = assay: Induction of stress granules in human HeLa cells assessed as MLN51 and FMRP marker protein at 100 uM after 8 hrs; type: functional, cell-based; summary of the method: as §8
HeLa [30] = assay: Effect on apoptosis inducing factor localization into nucleus in human HeLa cells at 20 nM after 72 hrs; type: functional, cell-based
HeLa [31] = assay: Induction of apoptosis inducing factor translocation from […] to nucleus in human HeLa cells at 50 uM after 72 hrs by DAPI staining; type: functional, cell-based
Summary of the method: (§9)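 HeLa cells treated 72 h with compound or vehicle; immunocytochemistry co-labeling with anti-AIF and anti-caspase-12 antibodies, nuclei stained with DAPI to assess nuclear localization.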

HeLa [32] = assay: Induction of caspase 12 translocation from endoplasmic reticulum to nucleus in human HeLa cells at 50 uM after 72 hrs by DAPI staining; type: functional, cell-based; summary of the method: as §9
HL-60 [33] = assay: Cytotoxicity against human HL60 cells at 20 uM after 72 hrs in presence of caspase 12 inhibitor ATAD; type: functional, cell-based
Summary of the method: (§10)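 HL60 cells treated 72 h with or without caspase-12 inhibitor ATAD (10 μM) or m-calpain inhibitor N-acetyl-Leu-Leu-methioninal (20 μM); cytotoxicity compared with vehicle.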

HL-60 [34] = assay: Cytotoxicity against human HL60 cells at 20 uM after 72 hrs in presence of m-calpain inhibitor N-acetyl-Leu-Leu-methioninal; type: functional, cell-based; summary of the method: as §10
[35] = Inhibition of capped and polyadenylated luciferase mRNA in rabbit reticulocyte lysate; type: functional, Oryctolagus cuniculus; summary of the method: as §6
H9c2 [36] = assay: Cytotoxicity against rat H9c2 cells at 20 nM after 72 hrs by FACS analysis; type: cell-based; details: h9c2, 72 h, 0.02 µM; summary of the method: as §2

ATP-dependent translocase ABCB1, sequence (P08183 whole entry): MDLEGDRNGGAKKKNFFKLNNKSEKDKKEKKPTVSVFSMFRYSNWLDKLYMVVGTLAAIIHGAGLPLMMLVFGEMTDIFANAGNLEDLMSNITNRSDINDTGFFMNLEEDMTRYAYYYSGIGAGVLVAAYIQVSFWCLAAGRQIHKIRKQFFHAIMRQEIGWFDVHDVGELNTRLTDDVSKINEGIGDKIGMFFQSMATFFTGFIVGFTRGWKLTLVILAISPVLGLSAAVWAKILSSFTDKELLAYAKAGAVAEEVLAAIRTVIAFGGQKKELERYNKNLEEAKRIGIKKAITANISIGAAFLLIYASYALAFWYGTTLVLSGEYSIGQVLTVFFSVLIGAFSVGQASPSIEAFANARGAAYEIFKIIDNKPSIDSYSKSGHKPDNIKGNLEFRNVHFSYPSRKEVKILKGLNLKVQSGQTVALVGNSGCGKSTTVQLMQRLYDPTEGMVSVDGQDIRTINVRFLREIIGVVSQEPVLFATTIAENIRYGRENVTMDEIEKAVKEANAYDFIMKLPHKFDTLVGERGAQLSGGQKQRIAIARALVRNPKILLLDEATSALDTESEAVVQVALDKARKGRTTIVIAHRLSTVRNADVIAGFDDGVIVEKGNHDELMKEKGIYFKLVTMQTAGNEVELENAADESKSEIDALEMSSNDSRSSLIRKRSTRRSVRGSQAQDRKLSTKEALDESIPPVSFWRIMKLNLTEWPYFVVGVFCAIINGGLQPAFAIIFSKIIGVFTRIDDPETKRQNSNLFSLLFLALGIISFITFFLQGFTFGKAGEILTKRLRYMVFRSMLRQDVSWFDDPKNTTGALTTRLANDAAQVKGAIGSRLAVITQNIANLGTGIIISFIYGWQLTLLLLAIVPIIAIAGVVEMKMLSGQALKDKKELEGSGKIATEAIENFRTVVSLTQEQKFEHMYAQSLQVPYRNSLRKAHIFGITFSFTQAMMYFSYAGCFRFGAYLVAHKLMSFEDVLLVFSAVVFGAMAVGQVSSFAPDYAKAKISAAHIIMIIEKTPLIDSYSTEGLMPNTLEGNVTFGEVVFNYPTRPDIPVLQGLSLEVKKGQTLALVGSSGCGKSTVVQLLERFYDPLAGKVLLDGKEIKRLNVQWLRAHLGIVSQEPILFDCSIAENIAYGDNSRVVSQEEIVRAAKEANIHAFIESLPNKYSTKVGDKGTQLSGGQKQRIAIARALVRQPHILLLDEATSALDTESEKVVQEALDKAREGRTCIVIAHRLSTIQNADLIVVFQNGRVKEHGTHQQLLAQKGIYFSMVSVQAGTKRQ

COc1cc(OC)c2c(c1)O[C@@]1(c3ccc(Br)cc3)[C@H](c3ccccc3)C[C@@H](O)[C@@]21O
Non-toxic: Activity (Mus musculus [1]) | Activity (H9c2 [2]) | Activity (Mus musculus [12]) | Activity (H9c2 [36])
inactive: Activity (HL-60 [16]) | Activity (HL-60 [17]) | Activity (HL-60 [18]) | Activity (HL-60 [19]) | Activity (HL-60 [20]) | Activity (HL-60 [21]) | Activity (HL-60 [22]) | Activity (HL-60 [23]) | Activity (HL-60 [33])
1 nM: IC50 (MCF7 [3]) | IC50 (HCT-15)
Not Active: Activity [6] | Activity (H9c2 [8]) | Activity (H9c2 [9]) | Activity (H9c2 [10])
active: Activity (HepG2 [7]) | Activity (HL-60 [13]) | Activity (HL-60 [14]) | Activity (HL-60 [15]) | Activity (Oryctolagus cuniculus) | Activity (HeLa [24]) | Activity (HeLa [25]) | Activity (HeLa [26]) | Activity (HeLa [27]) | Activity (HeLa [28]) | Activity (HeLa [29]) | Activity (HeLa [30]) | Activity (HeLa [31]) | Activity (HeLa [32]) | Activity (HL-60 [34])
4 nM: IC50 (HepG2 [11])
< 1 nM: IC50 (KB) | IC50 (MCF7 [4]) | IC50 (HCT-116) | IC50 (HL-60 [5])
200 nM: IC50 [35]
